From PubChem
Shown are actives, neighbours in structure and some others; about 3.5% of the full set was active somewhere.
HTRA1 inh = HTRA1 serine protease inhibitors, primary screen, biochemical, fluorescence polarization, HTS; recombinant HTRA1, FP-rhodamine activity-based probe; Q92743; inhibition, % at 5.96 µM; 340,000 tested, 0.5% active; in the data active means inhibition above about 36%
ABHD4 inh = ABHD4 inhibitors, primary screen, biochemical, fluorescence polarization, mouse. purified mABHD4, FP-Rh probe fluorescence polarization. AID 720543, 2013. (Lyso)-N-acylphosphatidylethanolamine lipase (Mus musculus), Q8VD66. 370,000 tested, 0.54% active. inhibition, % at 8.92 µM;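 active means inhibition exceeding the mean over every tested compound plus 3 SD, cut at about 30% in these data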
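Doses – 8.92 µM, single dose · Material – wild-type mouse ABHD4 protein · Replication – single well per compound (singlicate) · Measure – percent inhibition of probe binding, normalized to plate controls · Schedule – 45 min compound pre-incubation plus 60 min probe step, 25 °C · Detection – fluorescence polarization with parallel and perpendicular emission, 525/598 nm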
SIAE inh = human SIAE inhibitors, primary screen, biochemical, fluorescence polarization, FP-Rh probe, 1536-well HTS | Sialate O-acetylesterase (Homo sapiens), Q9HAT2 | SIAE FP-Rh probe binding | inhibition, % at 9.66 µM | 370,000 tested, 0.69% active;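 active means inhibition above a cutoff: mean of compounds within the control limits plus 3 SD of those, cut at about 17% in these data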
Target sequence (Q9HAT2 whole entry, looked up): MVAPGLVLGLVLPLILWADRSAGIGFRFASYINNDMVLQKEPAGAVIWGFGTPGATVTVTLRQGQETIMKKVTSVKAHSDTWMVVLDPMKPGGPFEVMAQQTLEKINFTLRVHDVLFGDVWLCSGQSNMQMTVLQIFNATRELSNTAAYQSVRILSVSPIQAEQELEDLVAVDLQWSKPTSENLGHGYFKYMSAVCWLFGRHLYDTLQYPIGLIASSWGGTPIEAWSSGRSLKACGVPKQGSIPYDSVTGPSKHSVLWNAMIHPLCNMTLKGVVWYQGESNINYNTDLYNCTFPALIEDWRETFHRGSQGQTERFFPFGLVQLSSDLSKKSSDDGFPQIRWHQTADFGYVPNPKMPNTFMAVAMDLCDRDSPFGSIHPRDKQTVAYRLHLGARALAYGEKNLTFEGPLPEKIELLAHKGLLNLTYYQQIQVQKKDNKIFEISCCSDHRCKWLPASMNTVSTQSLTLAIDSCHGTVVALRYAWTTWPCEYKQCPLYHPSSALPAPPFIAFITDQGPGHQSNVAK
rCAG binder = binders of r(CAG) RNA repeats, primary screen, biochemical, fluorescence | r(CAG) RNA repeat, TO-PRO-1 dye displacement fluorescence | inhibition, % at 3 µM | 370,000 tested, 1.3% active | AID 651821, 2012;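 active means inhibition above the plate cutoff, the mean of all test compounds on that plate plus 3 SD, cut at about 35% in these data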;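 further: higher means more dye released from RNA so lower well fluorescence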
PRMT1 FP inh = PRMT1 methyltransferase inhibitors, primary screen, biochemical, fluorescence polarization. Protein arginine N-methyltransferase 1 (Homo sapiens), Q99873. inhibition, % at 2.79 µM. recombinant PRMT1, activity-based probe fluorescence polarization. 370,000 tested, 1.3% active. AID 652257, 2013;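 active means inhibition above about 21% made by adding two undisclosed values, limit read from the data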
TCR-CD3 inh = inhibitors of human TCR-CD3 interaction, primary screen, biochemical, fluorescence, TAMRA-labeled TCR probe. T-cell receptor (TCR). inhibition, % at 9.4 µM. 360,000 tested, 0.37% active; in the data active means inhibition above about 19%;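 further: recombinant mutant TCR 2C K166C tagged with TAMRA read by polarization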
rCAG bind conf = small molecules binding CAG repeat RNA – biochemical, fluorescence, confirmation; shares compounds with rCAG binder; r(CAG) RNA repeat, TO-PRO-1 dye displacement fluorescence; inhibition, % at 3 µM; 4,300 tested, 70% active; AID 652065, 2013;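 active means inhibition above a per-plate cutoff, the mean inhibition of sample wells plus 3 SD, cut at about 35% in these data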;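 further: loss of TO-PRO-1 fluorescence as compound displaces dye from 1x1 AA loop RNA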
dCAG dye counter = displacement of TO-PRO-1 from CAG DNA duplex, counter-screen for rCAG RNA repeat binder project, biochemical, fluorescence, TO-PRO-1 dye, d(CAG) DNA oligo | d(CAG) DNA oligo TO-PRO-1 dye displacement | inhibition, % at 3 µM | shares compounds with rCAG binder | 4,300 tested, 94% active | AID 652068, 2013;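 active means inhibition above its plate's cutoff, the mean test-well inhibition plus 3 SD, cut at about 4.8% in these data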;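 further: hits displace the dye from DNA and so lower well fluorescence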
A number is an active result; – = inactive; · = not tested or not shown; ! = not active in a repeat.

SMILES | HTRA1 inh | ABHD4 inh | SIAE inh | rCAG binder | PRMT1 FP inh | TCR-CD3 inh | rCAG bind conf | dCAG dye counter
CC1CCc2c(sc(NC(=O)COC(=O)c3ccc(NC(=O)CC#N)cc3)c2C#N)C1 (stereo unspecified) | – | – | – | 39 | – | – | 37 | 18
CCc1ccc([C@@H]2CC=C(C(=O)O)[C@H](c3ccc(C(C)(C)C)cc3)N2S(=O)(=O)c2ccc(C)cc2)cc1 | – | – | – | 92 | – | – | 85 | 53
CN(C)S(=O)(=O)c1cccc(-c2csc(N/N=C/c3ccco3)n2)c1 | – | – | – | – | – | – | · | ·
O=C1CC(=O)N(Cc2ccco2)C(=O)N1 | – | – | – | 35 | 22 | – | 36 | 13
O=C(COc1ccccc1/C=C\c1[nH]c(=O)[nH]c(=O)c1[N+](=O)[O-])Nc1ccccc1 | – | – | – | 68 | – | – | 43 | 14
COc1ccc(CNC(=O)O[C@H]2CC[C@@]34CCCN3C(=O)CCC[C@H]4C2)cc1OC | · | – | – | · | – | · | · | ·
O=C1CSC(=S)N1/N=C/c1c(F)cccc1F | – | – | – | – | – | – | · | ·
C/C(=N/NC(=O)CSc1nc2ccccc2s1)c1ccncc1 | – | – | – | – | – | – | · | ·
COc1ccc(-c2oc3cc(O)c(OC)c(O)c3c(=O)c2OC)cc1 | – | – | – | – | – | – | · | ·
Cc1ccccc1CS(=O)(=O)Cc1ccc(C(=O)Nc2cccc(C)c2C)o1 | · | – | – | – | – | · | · | ·
COc1cc(C(=O)NCCNC(=O)c2ccco2)cc(OC)c1OC | – | – | – | 46 | – | – | 43 | 13
O=[N+]([O-])c1cc(C(F)(F)F)cc([N+](=O)[O-])c1NCCCN1CCOCC1 | – | – | – | – | – | – | · | ·
COc1cc(/C=C2/C(=O)NN(c3ccc(Cl)cc3)C2=O)cc(Br)c1O | – | – | – | 46 | – | – | – | 8.9
CCOC(=O)c1ccc(NC(=O)CSc2nnc(SCc3cccc4ccccc34)s2)cc1 | · | – | – | – | – | · | · | ·
CC(C)(C)c1ccc(CC(=O)N2CCC2(C)C(=O)NS(=O)(=O)c2cccc(F)c2)cc1 (stereo unspecified) | · | – | – | 39 | – | – | – | 5.4
O=C(CSc1nnc(-c2cccs2)o1)Nc1cccc2ccccc12 | · | – | – | – | – | · | · | ·
COc1ccc(-c2csc(NC(=O)c3ccccc3NS(=O)(=O)c3ccc(F)c(F)c3)n2)cc1 | – | – | – | 89 | – | – | 90 | 75
N#CC(/C(=N/S(=O)(=O)c1cccs1)c1ccccc1)c1nc2ccccc2[nH]1 (stereo unspecified) | – | – | – | 42 | – | – | – | –
O=C(c1ccc(F)c(F)c1)N1CCC(Oc2cccnc2)CC1 | · | – | – | – | – | · | · | ·
CCOc1ccc(-c2nc(CSCC(=O)NC3CCC3)c(C)o2)cc1 | · | – | – | · | – | · | · | ·
Cc1ccc(-c2nnc(SCC(=O)NN=Cc3c[nH]c4ccccc34)n2-c2ccccc2)cc1 | · | – | – | – | – | · | · | ·
CN(CCOC(=O)CSc1ccccc1)C1CN(Cc2cn(Cc3ccccc3F)nn2)S(=O)(=O)C1 (stereo unspecified) | · | – | – | – | – | · | · | ·
CCN(CC)N=Nc1ccc(S(=O)(=O)Nc2nc(C)cc(C)n2)cc1 | – | – | – | 43! | – | – | – | –
